Measurements: ChEMBL document CHEMBL3425408, “Design, synthesis, in vitro, and in vivo anticancer and antiangiogenic activity of novel 3-arylaminobenzofuran derivatives targeting the colchicine site on tubulin” (J Med Chem, 2015)
Active and inactive are the calls of the source. No cut-off for these calls is given here.

What was measured:
HT-29 = test: Antiproliferative activity against human HT-29 cells after 72 hrs by (3-(4,5-dimethylthiazol-2-yl)-2,5-diphenyltetrazolium bromide test; assay type: functional, cell-based; conditions: HT-29, 72 h
A549 = test: Antiproliferative activity against human A549 cells after 72 hrs by (3-(4,5-dimethylthiazol-2-yl)-2,5-diphenyltetrazolium bromide test; assay type: functional, cell-based; conditions: A549, 72 h
MCF7 = test: Antiproliferative activity against human MCF7 cells after 72 hrs by (3-(4,5-dimethylthiazol-2-yl)-2,5-diphenyltetrazolium bromide test; assay type: functional, cell-based; conditions: MCF7, 72 h
[1] = Antiproliferative activity against human RS4:11 cells after 72 hrs by (3-(4,5-dimethylthiazol-2-yl)-2,5-diphenyltetrazolium bromide test; assay type: functional, cell-based; conditions: RS4-11, 72 h
How it was run: (§1)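 Jurkat, RS4;11 and HL-60 cells grown in RPMI-1640; MCF-7, A549, HeLa and HT-29 cells grown in DMEM; both media with 10% FBS and penicillin/streptomycin. 8 × 10^3 cells per well were preincubated 18 h at 37 °C, 5% CO2, then exposed 72 h to a concentration range (DMSO ≤0.25%). Read-out was MTT; IC50 was taken against cells given the maximum DMSO. Mean ± SE of at least three experiments.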

Jurkat = test: Antiproliferative activity against human Jurkat cells after 72 hrs by (3-(4,5-dimethylthiazol-2-yl)-2,5-diphenyltetrazolium bromide test; assay type: functional, cell-based; how it was run: as §1
[2] = Antiproliferative activity against human HL60 cells after 72 hrs by (3-(4,5-dimethylthiazol-2-yl)-2,5-diphenyltetrazolium bromide test; assay type: functional, cell-based; conditions: HL-60, 72 h; how it was run: as §1
HeLa = test: Antiproliferative activity against human HeLa cells after 72 hrs by (3-(4,5-dimethylthiazol-2-yl)-2,5-diphenyltetrazolium bromide test; assay type: functional, cell-based
Tubulin = Tubulin (Bos taurus, UniProt Q6B856+Q862L2+Q862F3); test: Inhibition of bovine brain tubulin assembly after 20 mins incubation by spectrophotometric analysis
How it was run: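 Bovine brain tubulin (10 μM) was preincubated with varying compound concentrations in glutamate buffer at 30 °C, then chilled to 0 °C. GTP was added to 0.4 mM final and the mixture warmed to 30 °C in cuvettes.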

HUVEC = test: Cytotoxicity against human HUVEC cells after 72 hrs by MTT assay; assay type: cell-based
How it was run: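 HUVECs were isolated from umbilical cord veins, kept in M200 with low-serum growth supplement and used at passages 1–6. […] Mean ± SEM of three separate experiments.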

MDA-MB-231 = test: Cytotoxicity against human MDA-MB-231 cells after 72 hrs by MTT assay; assay type: functional, cell-based; conditions: MDA-MB-231, 72 h
Mus musculus = test: In vivo antitumor activity against mouse BNL 1ME A.7R.1 cells allografted in Balb/c mouse assessed as reduction in tumor growth at 5 mg/kg, ip up to 8 days relative to vehicle treated control; assay type: functional, organism-based; design: dose 5 mg/kg
How it was run: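 Male Balb/c mice, 8 weeks old, received 10^7 BNL 1ME A.7R.1 cells in 200 μL PBS subcutaneously in the dorsal region. Mice were randomised into groups of 5 and dosed ip daily from day 2. Vehicle was 0.9% NaCl with 5% PEG 400 and 0.5% Tween 80, at 7 μL/g. Tumours were measured daily by caliper for 7 days; V = AB²/2.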

SMILES	IC50 (HT-29) [nM]	IC50 (A549) [nM]	IC50 (MCF7) [nM]	IC50 [1] [nM]	IC50 (Jurkat) [nM]	IC50 [2] [nM]	IC50 (HeLa) [nM]	IC50 (Tubulin) [nM]	IC50 (HUVEC) [nM]	IC50 (MDA-MB-231) [nM]	inhibition (Mus musculus)
CCOC(=O)c1oc2ccccc2c1Nc1cc(OC)c(OC)c(OC)c1	1600	5470	6600	300	180	2500	1330				
COc1ccc(/C=C\c2cc(OC)c(OC)c(OC)c2)cc1O [COMBRETASTATIN A4]				0.8		1					
CCOC(=O)c1oc2cccc(OC)c2c1Nc1cc(OC)c(OC)c(OC)c1	> 10000	> 10000	> 10000	> 10000	> 10000	> 10000	> 10000				
CCOC(=O)c1oc2ccc(OC)cc2c1Nc1cc(OC)c(OC)c(OC)c1	1400	8900	2900	190	2300	3400	1260				
COC(=O)c1oc2c(OC)cccc2c1Nc1cc(OC)c(OC)c(OC)c1	290	1270	520	1	30	320	130	7600			
CCOc1cccc2c(Nc3cc(OC)c(OC)c(OC)c3)c(C(=O)OC)oc12	3200	8900	> 10000	400	3700	4200	2530				
COC(=O)c1oc2c(O)c(OC)ccc2c1C(=O)c1cc(OC)c(OC)c(OC)c1									1	1	
COc1ccc(/C=C\c2cc(OC)c(OC)c(OC)c2)cc1OP(=O)(O)O											Active
CCOC(=O)c1oc2c(OC)cccc2c1Nc1cc(OC)c(OC)c(OC)c1	110	1100	2100	230	290	590	270	6400			
COC(=O)c1oc2ccccc2c1Nc1cc(OC)c(OC)c(OC)c1	930	5280	7800	430	4100	4400	260				
CCOC(=O)c1oc2c(OCC)cccc2c1Nc1cc(OC)c(OC)c(OC)c1	5300	7250	> 10000	3000	9100	5500	3280				
COC(=O)c1oc2cccc(OC)c2c1Nc1cc(OC)c(OC)c(OC)c1	> 10000	> 10000	> 10000	> 10000	> 10000	> 10000	> 10000				
COC(=O)c1oc2ccc(OC)cc2c1Nc1cc(OC)c(OC)c(OC)c1	240	1570	7900	39	210	470	250	7500			
